This passage reports Activity, Drug uptake and solubility results from ChEMBL document CHEMBL3817818, “Synthesis and evaluation of fluorescent Pam3Cys peptide conjugates” (Bioorg Med Chem Lett, 2016).

Calls of active or inactive are those of the source. The rule behind the calls is not given here. Where a SMILES comes first, the peptide text is derived from it. The star is where a group is joined. Propyl(2R-PamO,3-PamO) = CCCCCCCCCCCCCCCC(=O)OC[C@H](C*)OC(=O)CCCCCCCCCCCCCCC; X1 = CCCCCCCCCCCCCCCC(=O)OC[C@@H](C*)OC(=O)CCCCCCCCCCCCCCC; Palmitoyl = CCCCCCCCCCCCCCCC(=O)*

Series [1] deals with Toll-like receptor 2 (Homo sapiens) (UniProt O60603). Kind of series: Agonist activity at human TLR2 expressed in HEK cells assessed as increase in IL-8 production at 100 ng/ml incubated for 24 hrs by ELISA. Format: cell-based. The note with it: HEK293. In a few lines: (§1)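 HEK cells transfected with human TLR2 were incubated 24 h with conjugates at 100–25 nM, or with Pam₃CysSK₄ at 100 ng/mL. Receptor activation was read as IL-8 produced in the assay. Error bars are SD.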
(In general: An ELISA detects its analyte on a solid surface through an enzyme-linked reagent.)

The nature of series [2]: Drug uptake in H-2b harboring B6 mouse DC at 1 uM after 15 mins by confocal microscopic analysis. Format: ADME. To be noted: in vitro, 0.25 h. The essentials: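 Dendritic cells were exposed to conjugate for 15 min. Uptake and intracellular localisation were imaged by confocal laser scanning microscopy. Images are representative of multiple cells in at least 3 experiments.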

In series [3] the target is Toll-like receptor 2 (Homo sapiens) (UniProt O60603). Nature of the series: Agonist activity at human TLR2 expressed in HEK cells assessed as increase in IL-8 production at 25 to 100 nM incubated for 24 hrs by ELISA. Type of series: cell-based. The note with it: HEK293. In a few lines: as §1
Series [4] concerns the target Toll-like receptor 2 (Mus musculus) (UniProt Q9QUN7). Kind of series: Agonist activity at TLR2 in H-2b harboring B6 mouse DC assessed as cell maturation by measuring increase in IL-12 p40 production at 0.0625 to 1 uM incubated for 48 hrs by sandwich ELISA. In a few lines:
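Supernatants were harvested and IL-12 secretion measured by ELISA. Data shown are one representative of three independent experiments.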

Series [5] addresses Toll-like receptor 4 (Homo sapiens) (UniProt O00206). Nature of the series: Agonist activity at human TLR4 expressed in HEK cells assessed as increase in IL-8 production at 25 to 100 nM incubated for 24 hrs by ELISA. Format: cell-based. The note with it: HEK293.
Series [6] is described as follows: Aqueous solubility of compound. Format: physicochemical. The note with it: buffer.

Chain of Toll-like receptor 2 (Homo sapiens) (O60603 whole entry): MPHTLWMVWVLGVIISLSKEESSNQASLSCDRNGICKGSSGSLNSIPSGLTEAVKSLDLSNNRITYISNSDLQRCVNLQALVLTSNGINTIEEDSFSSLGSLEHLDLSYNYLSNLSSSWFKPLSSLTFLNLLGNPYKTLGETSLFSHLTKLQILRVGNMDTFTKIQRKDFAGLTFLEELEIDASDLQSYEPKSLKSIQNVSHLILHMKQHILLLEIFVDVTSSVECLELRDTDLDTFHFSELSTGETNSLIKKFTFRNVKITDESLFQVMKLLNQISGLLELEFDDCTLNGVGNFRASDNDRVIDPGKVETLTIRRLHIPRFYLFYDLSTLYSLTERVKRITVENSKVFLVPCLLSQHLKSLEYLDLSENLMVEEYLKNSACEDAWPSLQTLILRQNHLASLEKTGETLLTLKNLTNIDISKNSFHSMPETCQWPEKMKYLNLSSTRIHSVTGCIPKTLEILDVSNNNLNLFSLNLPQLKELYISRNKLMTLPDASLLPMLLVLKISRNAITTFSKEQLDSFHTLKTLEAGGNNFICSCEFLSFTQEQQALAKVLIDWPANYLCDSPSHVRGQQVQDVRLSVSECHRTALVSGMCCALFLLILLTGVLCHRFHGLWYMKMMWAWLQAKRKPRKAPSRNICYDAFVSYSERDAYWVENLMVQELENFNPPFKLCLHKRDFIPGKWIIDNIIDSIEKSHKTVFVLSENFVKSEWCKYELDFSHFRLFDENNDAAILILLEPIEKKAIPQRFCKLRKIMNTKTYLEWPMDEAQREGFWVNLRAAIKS
Chain of Toll-like receptor 4 (Homo sapiens) (O00206 whole entry): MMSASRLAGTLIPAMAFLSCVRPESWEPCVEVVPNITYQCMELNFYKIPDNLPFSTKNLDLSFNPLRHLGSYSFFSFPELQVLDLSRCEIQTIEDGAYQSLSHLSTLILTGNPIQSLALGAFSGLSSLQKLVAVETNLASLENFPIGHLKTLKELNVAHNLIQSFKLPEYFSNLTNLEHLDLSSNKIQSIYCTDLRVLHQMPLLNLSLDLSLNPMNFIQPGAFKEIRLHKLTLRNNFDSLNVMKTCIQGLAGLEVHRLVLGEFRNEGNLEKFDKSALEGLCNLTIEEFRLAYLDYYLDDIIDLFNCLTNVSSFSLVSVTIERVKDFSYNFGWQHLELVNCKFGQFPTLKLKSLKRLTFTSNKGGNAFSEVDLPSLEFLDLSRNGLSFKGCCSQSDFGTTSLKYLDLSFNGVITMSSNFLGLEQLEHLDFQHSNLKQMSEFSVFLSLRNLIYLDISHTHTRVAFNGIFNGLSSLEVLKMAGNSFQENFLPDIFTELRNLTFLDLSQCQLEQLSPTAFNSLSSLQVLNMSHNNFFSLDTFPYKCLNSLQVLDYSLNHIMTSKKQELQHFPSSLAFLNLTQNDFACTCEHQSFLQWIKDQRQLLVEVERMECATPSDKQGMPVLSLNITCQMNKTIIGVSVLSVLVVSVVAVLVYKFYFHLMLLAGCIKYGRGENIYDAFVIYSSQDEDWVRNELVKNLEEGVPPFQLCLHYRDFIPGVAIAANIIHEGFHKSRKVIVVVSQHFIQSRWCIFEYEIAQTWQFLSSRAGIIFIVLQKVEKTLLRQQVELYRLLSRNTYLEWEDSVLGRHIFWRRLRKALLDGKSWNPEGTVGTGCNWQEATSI
Chain of Toll-like receptor 2 (Mus musculus) (Q9QUN7 whole entry): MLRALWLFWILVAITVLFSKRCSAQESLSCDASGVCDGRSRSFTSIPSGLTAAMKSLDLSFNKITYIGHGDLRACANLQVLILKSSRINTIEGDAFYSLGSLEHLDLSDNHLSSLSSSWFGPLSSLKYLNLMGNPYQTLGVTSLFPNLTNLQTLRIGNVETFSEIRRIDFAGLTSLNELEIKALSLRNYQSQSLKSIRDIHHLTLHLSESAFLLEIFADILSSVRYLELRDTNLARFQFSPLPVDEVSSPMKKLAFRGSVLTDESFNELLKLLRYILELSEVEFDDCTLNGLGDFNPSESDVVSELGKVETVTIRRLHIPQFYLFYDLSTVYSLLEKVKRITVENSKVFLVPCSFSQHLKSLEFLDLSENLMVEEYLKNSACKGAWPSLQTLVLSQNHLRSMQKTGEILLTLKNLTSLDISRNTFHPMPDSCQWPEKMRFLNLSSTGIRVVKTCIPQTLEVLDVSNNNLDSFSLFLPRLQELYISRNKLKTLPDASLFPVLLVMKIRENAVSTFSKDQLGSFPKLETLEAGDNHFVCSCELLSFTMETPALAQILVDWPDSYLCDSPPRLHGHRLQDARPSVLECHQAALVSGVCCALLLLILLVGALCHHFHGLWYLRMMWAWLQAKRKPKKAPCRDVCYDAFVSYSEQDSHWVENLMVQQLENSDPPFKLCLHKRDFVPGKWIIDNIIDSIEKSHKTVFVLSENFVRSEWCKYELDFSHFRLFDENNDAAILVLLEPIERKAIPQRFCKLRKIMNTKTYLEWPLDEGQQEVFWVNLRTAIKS

For the molecule `CCCCCCCCCCCCCCCC(=O)N[C@@H](CSC[C@@H](COC(=O)CCCCCCCCCCCCCCC)OC(=O)CCCCCCCCCCCCCCC)C(=O)N[C@@H](CO)C(=O)N[C@@H](CCCCN)C(=O)N[C@@H](CCCCN)C(=O)N[C@@H](CCCCN)C(=O)N[C@@H](CCCCN)C(=O)O` (Palmitoyl-C(Propyl(2R-PamO,3-PamO))SKKKK-OH), the result in series [1] was Active.

As to `CCCCCCCCCCCCCCCC(=O)N[C@@H](CSC[C@H](COC(=O)CCCCCCCCCCCCCCC)OC(=O)CCCCCCCCCCCCCCC)C(=O)N[C@@H](CO)C(=O)N[C@@H](CCCCN)C(=O)N[C@@H](CCCCN)C(=O)N[C@@H](CCCCN)C(=O)N[C@@H](CCCCN)C(=O)N[C@@H](CC(=O)O)C(=O)N[C@@H](CCC(=O)O)C(=O)N[C@H](C(=O)N[C@@H](CO)C(=O)NCC(=O)N[C@@H](CC(C)C)C(=O)N[C@@H](CCC(=O)O)C(=O)N[C@@H](CCC(N)=O)C(=O)N[C@@H](CC(C)C)C(=O)N[C@@H](CCC(=O)O)C(=O)N[C@@H](CO)C(=O)N[C@H](C(=O)N[C@H](C(=O)N[C@@H](CC(N)=O)C(=O)N[C@@H](Cc1ccccc1)C(=O)N[C@@H](CCC(=O)O)C(=O)N[C@@H](CCCCn1nnc2c1CC[C@H]1[C@@H](CC2)[C@H]1COC(=O)NCCOCCOCCNC(=O)CCCC[N+]1=C(/C=C/C=C/C=C2\N(C)c3ccccc3C2(C)C)C(C)(C)c2ccccc21)C(=O)N[C@@H](CC(C)C)C(=O)O)[C@@H](C)CC)[C@@H](C)CC)C(C)C`, in series [2], the Drug uptake entry is given as “Active”.

As for `CCCCCCCCCCCCCCCC(=O)N[C@@H](CSC[C@H](COC(=O)CCCCCCCCCCCCCCC)OC(=O)CCCCCCCCCCCCCCC)C(=O)N[C@@H](CO)C(=O)N[C@@H](CCCCN)C(=O)N[C@@H](CCCCN)C(=O)N[C@@H](CCCCN)C(=O)N[C@@H](CCCCN)C(=O)N[C@@H](CC(=O)O)C(=O)N[C@@H](CCC(=O)O)C(=O)N[C@H](C(=O)N[C@@H](CO)C(=O)NCC(=O)N[C@@H](CC(C)C)C(=O)N[C@@H](CCC(=O)O)C(=O)N[C@@H](CCC(N)=O)C(=O)N[C@@H](CC(C)C)C(=O)N[C@@H](CCC(=O)O)C(=O)N[C@@H](CO)C(=O)N[C@H](C(=O)N[C@H](C(=O)N[C@@H](CC(N)=O)C(=O)N[C@@H](Cc1ccccc1)C(=O)N[C@H](CCC(=O)O)C(=O)N[C@@H](CCCCn1nnc2c1CC[C@H]1[C@@H](CC2)[C@H]1COC(=O)NCCOCCOCCNC(=O)CCCC[N+]1=C(/C=C/C=C/C=C2\N(C)c3ccccc3C2(C)C)C(C)(C)c2ccccc21)C(=O)N[C@H](CC(C)C)C(=O)O)[C@H](C)CC)[C@H](C)CC)C(C)C`, the outcome in series [3], in series [4] and in series [5] was inactive.

As for `CCCCCCCCCCCCCCCC(=O)N[C@@H](CSC[C@@H](COC(=O)CCCCCCCCCCCCCCC)OC(=O)CCCCCCCCCCCCCCC)C(=O)N[C@@H](CO)C(=O)N[C@@H](CCCCN)C(=O)N[C@@H](CCCCN)C(=O)N[C@@H](CCCCN)C(=O)N[C@@H](CCCCN)C(=O)N[C@@H](CC(=O)O)C(=O)N[C@@H](CCC(=O)O)C(=O)N[C@H](C(=O)N[C@@H](CO)C(=O)NCC(=O)N[C@@H](CC(C)C)C(=O)N[C@@H](CCC(=O)O)C(=O)N[C@@H](CCC(N)=O)C(=O)N[C@@H](CC(C)C)C(=O)N[C@@H](CCC(=O)O)C(=O)N[C@@H](CO)C(=O)N[C@H](C(=O)N[C@H](C(=O)N[C@@H](CC(N)=O)C(=O)N[C@@H](Cc1ccccc1)C(=O)N[C@@H](CCC(=O)O)C(=O)N[C@@H](CCCCn1nnc2c1CC[C@H]1[C@@H](CC2)[C@H]1COC(=O)NCCOCCOCCNC(=O)CCCC[N+]1=C(/C=C/C=C/C=C2\N(C)c3ccccc3C2(C)C)C(C)(C)c2ccccc21)C(=O)N[C@@H](CC(C)C)C(=O)O)[C@@H](C)CC)[C@@H](C)CC)C(C)C`, in series [2], the Drug uptake result is reported as “Active”.

Turning to `CCCCCCCCCCCCCCCC(=O)N[C@@H](CSC[C@H](COC(=O)CCCCCCCCCCCCCCC)OC(=O)CCCCCCCCCCCCCCC)C(=O)N[C@@H](CO)C(=O)N[C@@H](CCCCN)C(=O)N[C@@H](CCCCN)C(=O)N[C@@H](CCCCN)C(=O)N[C@@H](CCCCN)C(=O)N[C@@H](CC(=O)O)C(=O)N[C@@H](CCC(=O)O)C(=O)N[C@H](C(=O)N[C@@H](CO)C(=O)NCC(=O)N[C@@H](CC(C)C)C(=O)N[C@@H](CCC(=O)O)C(=O)N[C@@H](CCC(N)=O)C(=O)N[C@@H](CC(C)C)C(=O)N[C@@H](CCC(=O)O)C(=O)N[C@@H](CO)C(=O)N[C@H](C(=O)N[C@H](C(=O)N[C@@H](CC(N)=O)C(=O)N[C@@H](Cc1ccccc1)C(=O)N[C@@H](CCC(=O)O)C(=O)N[C@@H](CCCCN)C(=O)N[C@@H](CC(C)C)C(=O)O)[C@@H](C)CC)[C@@H](C)CC)C(C)C` (Palmitoyl-C(X1)SKKKKDEVSGLEQLESIINFEKL-OH), the outcome in series [3], in series [4] and in series [5] was inactive.

For the molecule `CCCCCCCCCCCCCCCC(=O)N[C@@H](CSC[C@@H](COC(=O)CCCCCCCCCCCCCCC)OC(=O)CCCCCCCCCCCCCCC)C(=O)N[C@@H](CO)C(=O)N[C@@H](CCCCN)C(=O)N[C@@H](CCCCN)C(=O)N[C@@H](CCCCN)C(=O)N[C@@H](CCCCN)C(=O)N[C@@H](CC(=O)O)C(=O)N[C@@H](CCC(=O)O)C(=O)N[C@H](C(=O)N[C@@H](CO)C(=O)NCC(=O)N[C@@H](CC(C)C)C(=O)N[C@@H](CCC(=O)O)C(=O)N[C@@H](CCC(N)=O)C(=O)N[C@@H](CC(C)C)C(=O)N[C@@H](CCC(=O)O)C(=O)N[C@@H](CO)C(=O)N[C@H](C(=O)N[C@H](C(=O)N[C@@H](CC(N)=O)C(=O)N[C@@H](Cc1ccccc1)C(=O)N[C@H](CCC(=O)O)C(=O)N[C@@H](CCCCn1nnc2c1CC[C@H]1[C@@H](CC2)[C@H]1COC(=O)NCCOCCOCCNC(=O)CCCC[N+]1=C(/C=C/C=C/C=C2\N(C)c3ccccc3C2(C)C)C(C)(C)c2ccccc21)C(=O)N[C@H](CC(C)C)C(=O)O)[C@H](C)CC)[C@H](C)CC)C(C)C`, the outcome in series [3] and in series [4] was Active. Further, in series [5], the result was inactive.

`CCCCCCCCCCCCCCCC(=O)N[C@H](CSC[C@H](COC(=O)CCCCCCCCCCCCCCC)OC(=O)CCCCCCCCCCCCCCC)C(=O)N[C@H](CO)C(=O)N[C@H](CCCCN)C(=O)N[C@H](CCCCN)C(=O)N[C@H](CCCCN)C(=O)N[C@H](CCCCN)C(=O)N[C@H](CC(=O)O)C(=O)N[C@H](CCC(=O)O)C(=O)N[C@@H](C(=O)N[C@H](CO)C(=O)NCC(=O)N[C@H](CC(C)C)C(=O)N[C@H](CCC(=O)O)C(=O)N[C@H](CCC(N)=O)C(=O)N[C@H](CC(C)C)C(=O)N[C@H](CCC(=O)O)C(=O)N[C@H](CO)C(=O)N[C@@H](C(=O)N[C@@H](C(=O)N[C@H](CC(N)=O)C(=O)N[C@H](Cc1ccccc1)C(=O)N[C@@H](CCC(=O)O)C(=O)N[C@H](CCCCn1nnc2c1CC[C@@H]1[C@H](CC2)[C@@H]1COC(=O)NCCOCCOCCNC(=O)c1ccc(-c2c3ccc(=[N+](C)C)cc-3oc3cc(N(C)C)ccc23)c(C(=O)[O-])c1)C(=O)N[C@@H](CC(C)C)C(=O)O)[C@@H](C)CC)[C@@H](C)CC)C(C)C`: the solubility entry in series [6] is “Insoluble”. Besides, the result in series [4] was Active.

In the case of `CCCCCCCCCCCCCCCC(=O)N[C@@H](CSC[C@@H](COC(=O)CCCCCCCCCCCCCCC)OC(=O)CCCCCCCCCCCCCCC)C(=O)N[C@@H](CO)C(=O)N[C@@H](CCCCN)C(=O)N[C@@H](CCCCN)C(=O)N[C@@H](CCCCN)C(=O)N[C@@H](CCCCN)C(=O)N[C@@H](CC(=O)O)C(=O)N[C@@H](CCC(=O)O)C(=O)N[C@H](C(=O)N[C@@H](CO)C(=O)NCC(=O)N[C@@H](CC(C)C)C(=O)N[C@@H](CCC(=O)O)C(=O)N[C@@H](CCC(N)=O)C(=O)N[C@@H](CC(C)C)C(=O)N[C@@H](CCC(=O)O)C(=O)N[C@@H](CO)C(=O)N[C@H](C(=O)N[C@H](C(=O)N[C@@H](CC(N)=O)C(=O)N[C@@H](Cc1ccccc1)C(=O)N[C@@H](CCC(=O)O)C(=O)N[C@@H](CCCCN)C(=O)N[C@@H](CC(C)C)C(=O)O)[C@@H](C)CC)[C@@H](C)CC)C(C)C` (Palmitoyl-C(Propyl(2R-PamO,3-PamO))SKKKKDEVSGLEQLESIINFEKL-OH), the outcome in series [3] and in series [4] was Active. Moreover, the result in series [5] was inactive.

Consider `CCCCCCCCCCCCCCCC(=O)N[C@H](CSC[C@@H](COC(=O)CCCCCCCCCCCCCCC)OC(=O)CCCCCCCCCCCCCCC)C(=O)N[C@H](CO)C(=O)N[C@H](CCCCN)C(=O)N[C@H](CCCCN)C(=O)N[C@H](CCCCN)C(=O)N[C@H](CCCCN)C(=O)N[C@H](CC(=O)O)C(=O)N[C@H](CCC(=O)O)C(=O)N[C@@H](C(=O)N[C@H](CO)C(=O)NCC(=O)N[C@H](CC(C)C)C(=O)N[C@H](CCC(=O)O)C(=O)N[C@H](CCC(N)=O)C(=O)N[C@H](CC(C)C)C(=O)N[C@H](CCC(=O)O)C(=O)N[C@H](CO)C(=O)N[C@@H](C(=O)N[C@@H](C(=O)N[C@H](CC(N)=O)C(=O)N[C@H](Cc1ccccc1)C(=O)N[C@@H](CCC(=O)O)C(=O)N[C@H](CCCCn1nnc2c1CC[C@@H]1[C@H](CC2)[C@@H]1COC(=O)NCCOCCOCCNC(=O)c1ccc(-c2c3ccc(=[N+](C)C)cc-3oc3cc(N(C)C)ccc23)c(C(=O)[O-])c1)C(=O)N[C@@H](CC(C)C)C(=O)O)[C@@H](C)CC)[C@@H](C)CC)C(C)C`, for which the solubility result in series [6] is listed as “Insoluble”. Further, in series [4], the result was inactive.
